Reference: paper PMC3254186 (Frontiers in Pharmacology, 2011)
Where a name gives a salt, the structure may show the parent alone.

Target: T1, Kir1.1 (S44D) (Rattus norvegicus, UniProt P35560, S44D)
T1 sequence (P35560 1-391 S44D): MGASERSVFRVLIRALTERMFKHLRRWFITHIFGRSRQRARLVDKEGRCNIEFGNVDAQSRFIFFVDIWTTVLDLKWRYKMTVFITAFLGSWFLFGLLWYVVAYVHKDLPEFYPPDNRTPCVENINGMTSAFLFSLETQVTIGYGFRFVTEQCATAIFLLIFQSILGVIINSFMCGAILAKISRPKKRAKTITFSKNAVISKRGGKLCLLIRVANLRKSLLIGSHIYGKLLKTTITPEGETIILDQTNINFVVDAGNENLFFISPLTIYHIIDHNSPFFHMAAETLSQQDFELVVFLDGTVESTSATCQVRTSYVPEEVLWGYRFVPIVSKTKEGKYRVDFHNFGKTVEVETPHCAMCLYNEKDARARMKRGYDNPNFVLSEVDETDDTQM
Experiment: Tl+ flux assay, tetracycline-inducible Kir1.1-S44D T-REx-HEK-293 cells
Type: cell-based
Settings: IC50 Kir1.1, Tl+ flux, mean ± SEM (n = 3)
Procedure, shortened: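 Monoclonal C1 T-REx-HEK-293 Kir1.1-S44D cells were grown in DMEM with 10% FBS, penicillin/streptomycin, 5 μg/mL blasticidin S and 250 μg/mL hygromycin. Channel expression was induced overnight with tetracycline. Cells were loaded with FluoZin-2 and pre-treated with test compound from 1:3 serial dilutions. Extracellular Tl+ was then added and fluorescence imaged kinetically at 20–23°C. CRC, mean ± SEM, n = 3.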

Row | IC50 [µM] | SMILES
1 | 8.53 ± 1.7 | Cc1cc(OCC(O)Cn2c(=N)n(Cc3ccccc3)c3ccccc32)ccc1Br (centres unmarked) [Compound 16, 1-(3-benzyl-2-imino-2,3-dihydro-1H-benzo[d]imidazol-1-yl)-3-(4-bromo-3-methylphenoxy)propan-2-ol]
2 | 11.2 ± 2.8 | Cc1cccc(OCC(O)Cn2c(=N)n(Cc3ccccc3)c3ccccc32)c1 (centres unmarked) [Compound 4, 1-(3-benzyl-2-imino-2,3-dihydro-1H-benzo[d]imidazol-1-yl)-3-(m-tolyloxy)propan-2-ol]
3 | 11.9 ± 2.2 | Cc1ccccc1OCC(O)Cn1c(=N)n(Cc2ccccc2)c2ccccc21 (centres unmarked) [Compound 6, 1-(3-benzyl-2-imino-2,3-dihydro-1H-benzo[d]imidazol-1-yl)-3-(o-tolyloxy)propan-2-ol]
4 | 6.57 ± 3.8 | N=c1n(Cc2ccccc2)c2ccccc2n1CC(O)COc1ccc(Cl)cc1 (centres unmarked) [Compound 3, 1-(3-benzyl-2-imino-2,3-dihydro-1H-benzo[d]imidazol-1-yl)-3-(4-chlorophenoxy)propan-2-ol]
5 | 11.7 ± 2.1 | N=c1n(Cc2ccccc2)c2ccccc2n1CC(O)COc1cccc(Cl)c1 (centres unmarked) [Compound 18, 1-(3-benzyl-2-imino-2,3-dihydro-1H-benzo[d]imidazol-1-yl)-3-(3-chlorophenoxy)propan-2-ol]
6 | 6.77 ± 1.7 | CC(C)c1ccc(OCC(O)Cn2c(=N)n(Cc3ccccc3)c3ccccc32)cc1 (centres unmarked) [Compound 8, 1-(3-benzyl-2-imino-2,3-dihydro-1H-benzo[d]imidazol-1-yl)-3-(4-isopropylphenoxy)propan-2-ol]
7 | 7.57 ± 2.2 | N=c1n(Cc2ccccc2)c2ccccc2n1CC(O)COc1cc(F)cc(F)c1 (centres unmarked) [Compound 7, 1-(3-benzyl-2-imino-2,3-dihydro-1H-benzo[d]imidazol-1-yl)-3-(3,5-difluorophenoxy)propan-2-ol]
8 | 10.1 ± 2.9 | COc1cccc(OCC(O)Cn2c(=N)n(Cc3ccccc3)c3ccccc32)c1 (centres unmarked) [Compound 14, 1-(3-benzyl-2-imino-2,3-dihydro-1H-benzo[d]imidazol-1-yl)-3-(3-methoxyphenoxy)propan-2-ol]
9 | 14.3 ± 1.5 | N#Cc1cc(F)cc(OCC(O)Cn2c(=N)n(Cc3ccccc3)c3ccccc32)c1 (centres unmarked) [Compound 19, 3-(3-(3-benzyl-2-imino-2,3-dihydro-1H-benzo[d]imidazol-1-yl)-2-hydroxypropoxy)-5-fluorobenzonitrile]
10 | 16 ± 2 | Cc1cc(C)cc(OCC(O)Cn2c(=N)n(Cc3ccccc3)c3ccccc32)c1 (centres unmarked) [Compound 20, 1-(3-benzyl-2-imino-2,3-dihydro-1H-benzo[d]imidazol-1-yl)-3-(3,5-dimethylphenoxy)propan-2-ol]

More lines, now with the values behind:

Row | SMILES | IC50 [µM]
11 | Cn1c(=N)n(CC(O)COc2ccc(C(F)(F)F)cc2)c2ccccc21 (centres unmarked) [Compound 26, 1-(2-imino-3-methyl-2,3-dihydro-1H-benzo[d]imidazol-1-yl)-3-(4-(trifluoromethyl)phenoxy)propan-2-ol] | 6.97 ± 2
12 | COc1ccc(OCC(O)Cn2c(=N)n(Cc3ccccc3)c3ccccc32)cc1 (centres unmarked) [Compound 13, 1-(3-benzyl-2-imino-2,3-dihydro-1H-benzo[d]imidazol-1-yl)-3-(4-methoxyphenoxy)propan-2-ol] | 12.7 ± 1.2
13 | N=c1n(Cc2ccccc2)c2ccccc2n1CC(O)COc1ccc(OCc2ccccc2)cc1 (centres unmarked) [Compound 11, 1-(3-benzyl-2-imino-2,3-dihydro-1H-benzo[d]imidazol-1-yl)-3-(4-(benzyloxy)phenoxy)propan-2-ol] | 5.23 ± 0.59
14 | N=c1n(Cc2ccccc2)c2ccccc2n1CC(O)COc1ccccc1 (centres unmarked) [Compound 5, 1-(3-benzyl-2-imino-2,3-dihydro-1H-benzo[d]imidazol-1-yl)-3-phenoxypropan-2-ol] | 11.7 ± 4.1
15 | N=c1n(Cc2ccccc2)c2ccccc2n1CC(O)COc1ccc(Cc2ccccc2)cc1 (centres unmarked) [Compound 10, 1-(3-benzyl-2-imino-2,3-dihydro-1H-benzo[d]imidazol-1-yl)-3-(4-benzylphenoxy)propan-2-ol] | 6.13 ± 0.23
16 | N#Cc1ccc(F)c(OCC(O)Cn2c(=N)n(Cc3ccccc3)c3ccccc32)c1 (centres unmarked) [Compound 17, 3-(3-(3-benzyl-2-imino-2,3-dihydro-1H-benzo[d]imidazol-1-yl)-2-hydroxypropoxy)-4-fluorobenzonitrile] | 8.27 ± 0.29
17 | N=c1n(Cc2ccccc2)c2ccccc2n1CC(O)COc1ccccc1Cl (centres unmarked) [Compound 15, 1-(3-benzyl-2-imino-2,3-dihydro-1H-benzo[d]imidazol-1-yl)-3-(2-chlorophenoxy)propan-2-ol] | 8.6 ± 1.2
18 | N=c1n(Cc2ccc(Cl)cc2)c2ccccc2n1CC(O)COc1ccccc1 (centres unmarked) [Compound 22, 1-(3-(4-chlorobenzyl)-2-imino-2,3-dihydro-1H-benzo[d]imidazol-1-yl)-3-phenoxypropan-2-ol] | 14.7 ± 2.1
19 | N=c1n(Cc2ccccc2)c2ccccc2n1CC(O)CN1CCOCC1 (centres unmarked) [Compound 9, 1-(3-benzyl-2-imino-2,3-dihydro-1H-benzo[d]imidazol-1-yl)-3-morpholinopropan-2-ol] | > 100
20 | N=c1n(Cc2ccccc2)c2ccccc2n1CC(O)COc1ccc(Cl)cc1Cl (centres unmarked) [Compound 2, 1-(3-benzyl-2-imino-2,3-dihydro-1H-benzo[d]imidazol-1-yl)-3-(2,4-dichlorophenoxy)propan-2-ol] | 7.07 ± 2.3
21 | COc1cccc(Cn2c(=N)n(CC(O)COc3ccc(C)cc3)c3ccccc32)c1 (centres unmarked) [Compound 24, 1-(2-imino-3-(3-methoxybenzyl)-2,3-dihydro-1H-benzo[d]imidazol-1-yl)-3-(p-tolyloxy)propan-2-ol] | 13.7 ± 4.4
22 | Cc1ccc(OCC(O)Cn2c(=N)n(C)c3ccccc32)cc1 (centres unmarked) [Compound 25, 1-(2-imino-3-methyl-2,3-dihydro-1H-benzo[d]imidazol-1-yl)-3-(p-tolyloxy)propan-2-ol] | 13 ± 2.6
23 | N=c1n(Cc2ccc(Cl)cc2)c2ccccc2n1CC(O)COc1ccc(Cl)cc1 (centres unmarked) [Compound 23, 1-(3-(4-chlorobenzyl)-2-imino-2,3-dihydro-1H-benzo[d]imidazol-1-yl)-3-(4-chlorophenoxy)propan-2-ol] | 6.53 ± 3.9
24 | N#Cc1ccc(OCC(O)Cn2c(=N)n(Cc3ccccc3)c3ccccc32)cc1 (centres unmarked) [Compound 12, 4-(3-(3-benzyl-2-imino-2,3-dihydro-1H-benzo[d]imidazol-1-yl)-2-hydroxypropoxy)benzonitrile] | 15.7 ± 2.1
25 | COc1ccccc1OCC(O)Cn1c(=N)n(Cc2ccccc2)c2ccccc21 (centres unmarked) [Compound 21, 1-(3-benzyl-2-imino-2,3-dihydro-1H-benzo[d]imidazol-1-yl)-3-(2-methoxyphenoxy)propan-2-ol] | 19.3 ± 1.5

Target: T2, Kir7.1-M125R (Homo sapiens, UniProt O60928, M125R)
T2 sequence (O60928 1-360 M125R): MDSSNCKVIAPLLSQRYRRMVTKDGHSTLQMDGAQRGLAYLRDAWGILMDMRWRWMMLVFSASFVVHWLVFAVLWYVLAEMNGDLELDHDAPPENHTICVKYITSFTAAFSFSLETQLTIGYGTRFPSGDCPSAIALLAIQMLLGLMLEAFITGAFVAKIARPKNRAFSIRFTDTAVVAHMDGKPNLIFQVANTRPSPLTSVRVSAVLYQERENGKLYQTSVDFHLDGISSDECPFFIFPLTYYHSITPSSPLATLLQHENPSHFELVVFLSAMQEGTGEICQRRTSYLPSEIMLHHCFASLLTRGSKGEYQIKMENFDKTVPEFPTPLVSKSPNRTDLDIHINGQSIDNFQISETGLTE
Experiment: Tl+ flux assay, polyclonal Kir7.1-M125R T-REx-HEK-293 cells
Type: cell-based
Settings: not given

Row | activity toward Kir7.1 | SMILES
26 | lost activity | N=c1n(Cc2ccccc2)c2ccccc2n1CC(O)COc1ccc(OCc2ccccc2)cc1 (centres unmarked) [Compound 11, 1-(3-benzyl-2-imino-2,3-dihydro-1H-benzo[d]imidazol-1-yl)-3-(4-(benzyloxy)phenoxy)propan-2-ol]
27 | lost activity | N=c1n(Cc2ccccc2)c2ccccc2n1CC(O)CN1CCOCC1 (centres unmarked) [Compound 9, 1-(3-benzyl-2-imino-2,3-dihydro-1H-benzo[d]imidazol-1-yl)-3-morpholinopropan-2-ol]

Test system: Kir7.1
Experiment: not given
Settings: read-out: IC50 Kir7.1; ref Lewis et al., [2009]; cited from earlier work

Row | SMILES | IC50 [µM]
28 | O=[N+]([O-])c1ccc(CN2CCOCCOCCN(Cc3ccc([N+](=O)[O-])cc3)CCOCC2)cc1 [VU590, 7,13-bis[(4-nitrophenyl)methyl]-1,4,10-trioxa-7,13-diazacyclopentadecanedihydrochloride] | ~8

Test system: Kir1.1
Experiment: not given
Settings: read-out: Kir1.1 inhibitor potency; ref Lewis et al., [2009]; cited from earlier work

Row | SMILES | IC50 [µM]
29 | O=[N+]([O-])c1ccc(CN2CCOCCOCCN(Cc3ccc([N+](=O)[O-])cc3)CCOCC2)cc1 [VU590, 7,13-bis[(4-nitrophenyl)methyl]-1,4,10-trioxa-7,13-diazacyclopentadecanedihydrochloride] | ~0.3
